Compound activity as filed in PubChem.
Most compounds without a hit are left out; they make up all but 2% or so of the library.
EBNA-1 inh: blocks EBNA-1 binding to DNA | inhibition, % at 14.8 µM | 300,000 tested, 0.34% active | EBNA-1 DNA binding, fluorescence polarization; in the data active means inhibition above about 28%
GPR7 antagonist: human neuropeptides B/W receptor 1 antagonism; GPR7-expressing cells, fluorescence antagonist assay; inhibition, % at 4.4 µM; 290,000 tested, 1.1% active; AID 1861; in the data active means inhibition above about 16%, passing the limit was not always enough;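 further: cells stimulated with the agonist NPW; 0% = agonist with vehicle and 100% = vehicle without agonist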
Target sequence (P48145 whole entry, looked up): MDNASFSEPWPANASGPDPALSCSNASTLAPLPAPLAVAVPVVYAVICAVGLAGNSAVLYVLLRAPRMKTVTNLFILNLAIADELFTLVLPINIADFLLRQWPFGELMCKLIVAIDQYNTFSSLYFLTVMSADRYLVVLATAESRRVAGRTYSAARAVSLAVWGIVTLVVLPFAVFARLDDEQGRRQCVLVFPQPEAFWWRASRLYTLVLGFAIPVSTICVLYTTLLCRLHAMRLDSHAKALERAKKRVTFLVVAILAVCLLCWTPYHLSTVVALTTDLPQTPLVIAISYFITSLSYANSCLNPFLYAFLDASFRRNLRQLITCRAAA
ZTA counter: blocks Epstein-Barr virus ZTA, an EBNA-1 counter-screen. P03206. 320,000 tested, 0.15% active. AID 2234. inhibition, % at 11 µM. ZTA-DNA binding, fluorescence polarization; in the data active means inhibition above about 33%
Target sequence (P03206 whole entry, looked up): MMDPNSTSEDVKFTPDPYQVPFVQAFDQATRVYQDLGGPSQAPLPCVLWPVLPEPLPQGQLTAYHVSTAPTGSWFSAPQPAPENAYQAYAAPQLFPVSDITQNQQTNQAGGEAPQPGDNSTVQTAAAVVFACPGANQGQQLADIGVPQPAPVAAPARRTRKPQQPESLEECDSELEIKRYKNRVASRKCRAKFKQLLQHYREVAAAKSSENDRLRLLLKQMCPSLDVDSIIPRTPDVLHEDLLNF
NS3 helicase inh: HCV NS3 helicase inhibition | inhibition, % at 10.9 µM | AID 1800 | 290,000 tested, 0.56% active | NS3 helicase DNA unwinding, Cy5 molecular beacon fluorescence;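 active means inhibition above the mean of all tested compounds plus 3 SD, set per campaign, cut at about 35% in these data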;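 further: 0% = DMSO wells and 100% = thioflavine S control wells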
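System: HCV NS3 helicase fragment; control set: DMSO and thioflavine S; technique: Cy5 fluorescence at 0 and 60 min, beacon hairpin quenching; reagent: beacon DNA duplex substrate plus ATP; replicates: singlicate; schedule: 1 h reaction at 25 °C, ATP-initiated; medium: MOPS buffer pH 6.5 with MgCl2, DTT, Tween20, BSA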
DNA FID counter: counter-screen for HCV NS3 helicase inhibitors: DNA intercalator displacement. DNA fluorescent intercalator displacement, fluorescence. inhibition, % at 7.9 µM. 290,000 tested, 0.17% active; in the data active means inhibition above about 37%;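 further: 0% = vehicle and 100% = reference compound; higher means more ethidium bromide displaced from hairpin DNA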
GPR7 antag conf: confirmation of human GPR7 antagonists; inhibition, % at 4.4 µM; GPR7-expressing cells, calcium fluorescence antagonist mode; 2,400 tested, 52% active; AID 1952; shares compounds with GPR7 antagonist; in the data active means inhibition above about 24%;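 further: stimulated with the GPR7 agonist NPW; 0% = agonist plus vehicle and 100% = vehicle alone without agonist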
MCHR1 antag: MCHR1 (human) antagonism in GPR7 counter-screen; shares compounds with GPR7 antagonist; AID 2148; MCHR1-expressing cells, fluorescence antagonist assay; 2,400 tested, 62% active; inhibition, % at 4.4 µM; in the data active means inhibition above about 22%;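 further: 0% = vehicle with agonist and 100% = vehicle without agonist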
* hit, by the source's call; . = no result shown.

SMILES	EBNA-1 inh	GPR7 antagonist	ZTA counter	NS3 helicase inh	DNA FID counter	GPR7 antag conf	MCHR1 antag
COc1ccc(CNCC(O)(c2ccc(Cl)cc2)c2ccc(Cl)cc2)cc1	4	31*	20	-90	7	39*	56*
CC(C)CNc1ncnc2c1cnn2Cc1ccccc1Cl	6	38*	3	5	-24	36*	24*
CC(NC(=O)CSC(=S)N1CCCC1)c1ccc(S(N)(=O)=O)cc1 (stereo unspecified)	13	.	-1	.	.	.	.
CNCCCOc1ccc(Cl)cc1C(C)(C)C	2	25*	7	-28	22	41*	48*
Cn1c(Cc2ccccc2)nnc1SCC(=O)Nc1ccc(N2CCOCC2)cc1	-13	9	-9	17	-24	.	.
CCC(=O)Nc1ccc(NC(=S)NC(=O)/C=C/c2ccco2)cc1	-7	1	-1	8	-15	.	.
CCNc1ccc(C(=O)OCC(=O)NC(C)c2ccccc2)cc1[N+](=O)[O-] (stereo unspecified)	-9	-8	5	-2	-1	.	.
N=c1n(CCN2CCCCC2)c2ccccc2n1CC(O)c1cccc(Br)c1 (stereo unspecified)	10	25*	0	-14	25	48*	43*
COC(=O)C1=C(C(=O)c2ccccc2)C(c2cccs2)n2nnnc2N1 (stereo unspecified)	8	-16	9	25	-10	.	.
COc1ccc(C(=O)NCCc2c[nH]c3ccccc23)cc1[N+](=O)[O-]	1	18	3	2	5	.	.
COc1ccc(N(C(=O)C2CCCCC2)S(=O)(=O)c2cccc3cccnc23)cc1	-15	21*	7	3	-28	1	12
CCOC(=O)C1(Cc2ccccc2)C(=O)N(CCCN(C)C)c2ccccc21 (stereo unspecified)	-6	.	9	.	.	.	.
Cc1ccc(-c2nnc(SCC(=O)NCCN3C(=O)CSC3=O)n2C)cc1	.	.	27	.	.	.	.
CC(C)Cc1cc(C(=O)N2CCCC(CO)(Cc3ccc(F)cc3F)C2)n[nH]1 (stereo unspecified)	-12	.	-7	-5	-52	.	8
O=C(CCNC(=O)c1ccc(Cl)cc1)Nc1ccncc1	5	.	4	.	.	.	.
CCOc1cc(CNCc2ccccc2)ccc1OCc1ccc(Cl)cc1	-7	66*	-12	-76	46*	56*	78*
O=C(NC1CCN(Cc2ccccc2)CC1)c1ccc(S(=O)(=O)NCc2ccco2)cc1	10	1	16	-8	19	.	.
Cc1ccc(C2CC(C(F)F)n3ncc(C(=O)Nc4c(C)nn(Cc5c(F)cccc5Cl)c4C)c3N2)cc1 (stereo unspecified)	-5	24*	0	0	-12	56*	27*
CCC1=NN2C(=N)/C(=C\c3ccc(OCCOc4ccc(NC(C)=O)cc4)cc3)C(=O)N=C2S1	-3	-8	0	7	-22	.	.
CCOC(=O)C1CCN(CC(=O)Nc2c(C(=O)OC)[nH]c3ccccc23)CC1	.	-3	.	-1	-17	.	.
CSc1nsc(SCC(=O)N2CCc3ccccc32)n1	-5	-5	5	2	-4	.	.
Nc1ccccc1S(=O)(=O)NCCCCc1ccccc1	0	4	6	2	-15	.	.
COc1cc(NC(=O)Nc2cccc([N+](=O)[O-])c2)cc(OC)c1	0	28*	7	2	11	5	74*
CC1(C(=O)O)CCC(C(=O)Nc2ccc(OC(F)(F)Cl)cc2)C1(C)C (stereo unspecified)	-6	-8	-11	3	-6	.	.
COc1ccccc1C(=O)N(CCC1CCCN1C)c1nc2ccccc2s1 (stereo unspecified)	5	24*	4	-41	42*	26*	9
SMILES	EBNA-1 inh	GPR7 antagonist	ZTA counter	NS3 helicase inh	DNA FID counter	GPR7 antag conf	MCHR1 antag
C(=C\c1ccccc1)/CSc1nnc(-c2ccncc2)n1Cc1ccco1	-4	-7	1	26	-33	.	.
COc1ccc(OCC(=O)Nc2ccc3c(c2)C(=O)NC3=O)cc1	-6	29*	5	0	-6	26*	17
Cc1c(Cl)cccc1NC(=S)N(Cc1cccs1)C1CCCC1	2	23*	5	1	-1	-2	27*
OC(COCc1ccc(Cl)cc1)CN1CCN(CC(O)COCc2ccc(Cl)cc2)CC1 (stereo unspecified)	9	26*	23	-83	28	68*	73*
COc1ccc(S(=O)(=O)N[C@@H](CSCc2ccccc2)C(=O)O)cc1	.	7	.	0	-33	.	.
Cc1cccc(N2CCN(S(=O)(=O)c3c(C(=O)N4CCCCC4)c(C)n(C)c3C)CC2)c1C	-2	-1	7	-15	-63	.	.
CCC(NC(=O)c1cc(COc2ccc(F)cc2Cl)on1)c1ccncc1 (stereo unspecified)	.	30*	.	-11	-13	22	47*
C=CCS(=O)(=O)N1CCCC(Cc2ccccc2C)(C(=O)OCC)C1 (stereo unspecified)	-7	31*	0	2	-34	3	-1
CCOC(=O)[C@H]1[C@H]2COc3ccc(OC)cc3[C@@H]2N2C(=O)CN(CCc3c[nH]c4ccccc34)C(=O)[C@@]12C	.	.	-31	.	.	.	.
CCOc1ccc(CCNC(=O)CCc2nnc3ccc(N4CCOCC4)nn23)cc1OCC	-2	30*	-4	11	-37	1	4
COc1ccc2c(CC(=O)N3CCN(S(=O)(=O)c4ccc(F)cc4)CC3)coc2c1	.	.	8	.	.	.	.
Cc1cc(NC(=O)COC(=O)c2c(C)noc2C)ccc1Br	-3	36*	-1	9	-12	18	25*
Cc1cccc(C)c1OCC(=O)Nc1ccc2c(c1)C(=O)NC2=O	3	32*	-2	10	-16	27*	29*
CCn1c(CNc2ccc(Cl)cc2)nnc1SCCN1CCCCC1	0	.	2	-1	7	.	15
Cc1nn(Cc2ccc(C(=O)Nc3ccccc3F)cc2)c(C)c1Cl	-2	32*	-3	-34	-32	10	31*
Cn1c(Oc2ccccc2NCc2cccc(Br)c2)cc(=O)n(C)c1=O	2	31*	5	-3	-33	22	33*
Cc1cc(C)c(C(=O)N(CCN(C)C)CC2CCCN(Cc3ccccc3F)C2)o1 (stereo unspecified)	-3	18	7	-18	27	.	.
COc1ccc(S(=O)(=O)N2CCCN(CC(=O)Nc3ccccc3F)CC2)cc1	-16	30*	7	-4	-32	4	42*
COc1cccc(C(=O)N/N=C/c2ccc(OC3CSC3)cc2)c1	0	3	-18	11	-5	.	.
CCOc1ccc(-c2nnc(SCC(=O)NC(C)(C)C)nc2-c2ccc(OCC)c(OC)c2)cc1OC	9	-10	7	-16	-42	.	.
O=C(Nc1nc2c(F)cccc2s1)C1CC1	-5	29*	-3	32	-7	-4	12
O=C(CSc1nnnn1-c1ccccc1)NCC1(N2CCOCC2)CCCCC1	.	.	-9	.	.	.	.
O=C(Nc1cccc(Cl)c1N1CCCC1)c1ccc([N+](=O)[O-])o1	-11	-12	-3	4	2	.	.
